Common to all, as to type: functional
The subject of experiment [1] is Rattus norvegicus. The experiment can be described thus: Maximum percent decrease in heart rate of spontaneously hypertensive rats, 3 hours after peroral administration of 50 mg/kg of compound. Conditions: route oral. Summed up: (§1)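 Heart rate was derived from the pulsatile arterial pressure signal in conscious catheterized male SHR (22-24 weeks, 250-350 g), with continuous monitoring sampled 3 min per 30 min. Drug was given by gavage as a 4% gum acacia suspension at 2 mL/kg, dose as free base, to groups of 3-4 rats with mean pressure >150 mmHg. Individual 30-min means were compared with pretreatment values.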

For experiment [2], the system named is Rattus norvegicus. The experiment can be described thus: Blood pressure rating in spontaneously hypertensive rats, 24 hr after peroral administration of 50 mg/kg of compound. Conditions: route oral. Summed up:
(§2)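 Conscious male SHR (Kyoto-Wistar origin, 22-24 weeks, 250-350 g) with indwelling catheters, given about 160 units heparin/day in saline. Only rats with mean blood pressure >150 mmHg and pulse pressure >25 mmHg were used, in groups of 3-4. Dosing was oral gavage at 2 mL/kg in 4% gum acacia suspension, as free base. Pressure was sampled 3 min of every 30 min, and 30-min means were compared with pretreatment values.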

Experiment [3] deals with Rattus norvegicus. The experiment can be described thus: Blood pressure rating in spontaneously hypertensive rats, 2 hr after peroral administration of 50 mg/kg of compound. Conditions: route oral. Put shortly:
as §2

The test system of experiment [4] is Rattus norvegicus. As to the kind of experiment: Blood pressure rating in spontaneously hypertensive rats, 10 hr after peroral administration of 50 mg/kg of compound. Conditions: route oral. Put shortly:
as §2

In experiment [5] the test system is Rattus norvegicus. As to the kind of experiment: Effect on heart rate of spontaneously hypertensive rats, 24 hr after peroral administration at 50 mg/kg. The settings on record: route oral. Summed up: as §1
Experiment [6] concerns Rattus norvegicus. As to the kind of experiment: Effect on heart rate of spontaneously hypertensive rats, 2 hr after peroral administration at 50 mg/kg. The settings on record: route oral. Put shortly: as §1
Experiment [7] deals with Rattus norvegicus. As to the kind of experiment: Maximum percent decrease in heart rate of spontaneously hypertensive rats, 8 hr after peroral administration of 50 mg/kg of compound. The settings on record: route oral. Put shortly: (§3)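 Conscious male SHR (Kyoto-Wistar origin, 22-24 weeks, 250-350 g; mean BP >150 mmHg, pulse pressure >25 mmHg) with indwelling catheters, ~0.8 mL heparinized saline/day. Dosed by gavage as a 4% gum acacia suspension, 2 mL/kg, free-base doses, 3-4 rats per group. Heart rate was derived from the pulsatile pressure signal, sampled 3 min every 30 min, and 30-min means were compared with pretreatment values.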

The test system of experiment [8] is Rattus norvegicus. The experiment can be described thus: Effect on heart rate of spontaneously hypertensive rats, 10 hr after peroral administration at 50 mg/kg. The settings on record: route oral. Put shortly: as §1
Experiment [9] deals with Rattus norvegicus. As to the kind of experiment: Effect on heart rate of spontaneously hypertensive rats, 24 hours after peroral administration of 50 mg/kg of compound. The settings on record: route oral. Summed up:
as §1

Experiment [10] has as its system Rattus norvegicus. The experiment can be described thus: Maximum percent decrease in heart rate of spontaneously hypertensive rats, 10 hr after peroral administration of 50 mg/kg of compound. Conditions: route oral. Put shortly: as §1
Experiment [11] relates to Rattus norvegicus. As to the kind of experiment: Max effect on heart rate of spontaneously hypertensive rats, 3-5 hr after peroral administration of 10 mg/kg of compound. The settings on record: route oral. Summed up: as §1
In experiment [12] the test system is Rattus norvegicus. As to the kind of experiment: Maximum percent decrease in heart rate of spontaneously hypertensive rats, 4 hr after peroral administration of 50 mg/kg of compound. The settings on record: route oral. Put shortly:
as §1

In experiment [13] the test system is Rattus norvegicus. As to the kind of experiment: Maximum percent decrease in heart rate of spontaneously hypertensive rats, 4 hours after peroral administration of 50 mg/kg of compound. The settings on record: route oral. Summed up: as §1
Experiment [14] deals with Rattus norvegicus. As to the kind of experiment: Effect on heart rate of spontaneously hypertensive rats, 10 hr after peroral administration of 10 mg/kg of compound. Conditions: route oral. Summed up: as §1
Experiment [15] relates to Rattus norvegicus. The experiment can be described thus: Effect on heart rate of spontaneously hypertensive rats, 24 hr after peroral administration of 10 mg/kg of compound. Conditions: route oral. Put shortly: as §1
Experiment [16] concerns Rattus norvegicus. The experiment can be described thus: Maximum percent decrease in heart rate of spontaneously hypertensive rats, 28 hours after peroral administration of 50 mg/kg of compound. Conditions: route oral. Put shortly:
as §1

For experiment [17], the system named is Rattus norvegicus. As to the kind of experiment: Effect on heart rate of spontaneously hypertensive rats,18hours after peroral administration of 50 mg/kg of compound. The settings on record: route oral. Put shortly:
as §1

Experiment [18] concerns Rattus norvegicus. The experiment can be described thus: Effect on heart rate of spontaneously hypertensive rats, 2 hr after peroral administration of 10 mg/kg of compound. The settings on record: route oral. Summed up:
as §1

In experiment [19] the test system is Rattus norvegicus. The experiment can be described thus: Effect on heart rate of spontaneously hypertensive rats, 18 hr after peroral administration of 10 mg/kg of compound. The settings on record: route oral. Put shortly:
as §1

The subject of experiment [20] is Rattus norvegicus. As to the kind of experiment: Maximum percent decrease in heart rate of spontaneously hypertensive rats, 6 hours after peroral administration of 50 mg/kg of compound. Conditions: route oral. Summed up: as §3
Experiment [21] has as its system Rattus norvegicus. The experiment can be described thus: Maximum percent decrease in heart rate of spontaneously hypertensive rats, 24 hours after peroral administration of 50 mg/kg of compound. The settings on record: route oral. Put shortly: as §1
For experiment [22], the system named is Rattus norvegicus. As to the kind of experiment: Effect on heart rate of spontaneously hypertensive rats,24hours after peroral administration of 10 mg/kg of compound. Conditions: route oral. Summed up: as §1
Experiment [23] deals with Rattus norvegicus. The experiment can be described thus: Effect on heart rate of spontaneously hypertensive rats, 24 hr after peroral administration of 3 mg/kg of compound. The settings on record: route oral. Put shortly: as §1
In experiment [24] the test system is Rattus norvegicus. The experiment can be described thus: Effect on heart rate of spontaneously hypertensive rats, 2 hr after peroral administration of 3 mg/kg of compound. The settings on record: route oral. Put shortly: as §1
Experiment [25] has as its system Rattus norvegicus. As to the kind of experiment: Effect on heart rate of spontaneously hypertensive rats, 10 hr after peroral administration of 3 mg/kg of compound. The settings on record: route oral. Put shortly: as §1
For experiment [26], the species on record is Rattus norvegicus. The experiment can be described thus: Dose required to lower blood pressure by 30mmHg, 5-h post treatment. Summed up:
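Conscious male SHR (22-24 weeks, 250-350 g) with indwelling catheters for continuous blood pressure and heart rate monitoring; only rats with mean pressure >150 mmHg and pulse pressure >25 mmHg were used. Oral gavage of a suspension in 4% gum acacia (2 mL/kg), doses as free base, groups of 3-4. Mean pressure was sampled 3 min per 30 min and compared with pretreatment; the value is the dose lowering pressure by 30 mmHg at 5 h.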

Experiment [27] deals with Rattus norvegicus. The experiment can be described thus: Maximum percent decrease in heart rate of spontaneously hypertensive rats, 10 hours after peroral administration of 50 mg/kg of compound. Conditions: route oral. Put shortly: as §1
For experiment [28], the system named is Rattus norvegicus. The experiment can be described thus: Maximum percent decrease in heart rate of spontaneously hypertensive rats, 5 hours after peroral administration of 50 mg/kg of compound. The settings on record: route oral. Summed up: as §3
The subject of experiment [29] is Rattus norvegicus. As to the kind of experiment: Maximum effect on heart rate of spontaneously hypertensive rats, 18 hours after peroral administration of 10 mg/kg of compound. Conditions: route oral. Put shortly:
as §1

In experiment [30] the test system is Rattus norvegicus. As to the kind of experiment: Maximum effect on heart rate of spontaneously hypertensive rats, 3-5 hr after peroral administration of 10 mg/kg of compound. Conditions: route oral. Summed up:
as §1

Experiment [31] has as its system Rattus norvegicus. As to the kind of experiment: (§4) Max effect on heart rate of spontaneously hypertensive rats, 3-5 hr after peroral administration of 3 mg/kg of compound. The settings on record: route oral. Put shortly: as §1
For experiment [32], the system named is Rattus norvegicus. Described as §4. The settings on record: route oral. Put shortly:
as §1
The source holds these as a separate data set.

The test system of experiment [33] is Rattus norvegicus. As to the kind of experiment: Max effect on heart rate of spontaneously hypertensive rats, 3-5 hr after peroral administration of 3 mg/kg of compound; significant decrease observed on 2nd and 3rd days. The settings on record: route oral. Put shortly:
as §1

Experiment [34] deals with Rattus norvegicus. As to the kind of experiment: Max effect on heart rate of spontaneously hypertensive rats, 3-5 hr after peroral administration of 10 mg/kg of compound; significant decrease observed on 2nd and 3rd days. Conditions: route oral. Put shortly:
as §1

Compound `COCc1ncc2cc(-c3c(Cl)cccc3Cl)c(N)nc2n1` gave a Decrease with Rattus norvegicus [1] of 14%. Moreover, the Activity rating with Rattus norvegicus [2], in the experiment with Rattus norvegicus [3] and in the experiment with Rattus norvegicus [4] was 1 throughout.
Regarding `Cc1ncc2cc(-c3ccccc3Cl)c(N)nc2n1`, the values for the Activity rating in the experiment on Rattus norvegicus [5], with Rattus norvegicus [6] and with Rattus norvegicus [8] were 1, 0 and 1, respectively. In the experiment on Rattus norvegicus [7], the Decrease worked out at 16%.
For `Nc1nc2ncncc2cc1-c1ccccc1Cl`, the Activity rating in the experiment with Rattus norvegicus [6], in the experiment with Rattus norvegicus [9] and in the experiment on Rattus norvegicus [8] was 0 in each case.
For `Nc1nc2nc(CO)ncc2cc1-c1c(Cl)cccc1Cl`, the Activity rating was found to be 1 in the experiment on Rattus norvegicus [5], 0 in the experiment with Rattus norvegicus [6] and 1 in the experiment on Rattus norvegicus [8]. In addition, in the experiment on Rattus norvegicus [10], the Decrease is 17%.
As for `Cc1cccc(C)c1-c1cc2cncnc2nc1N`, the Decrease in the experiment on Rattus norvegicus [1] worked out at 12%. Besides, the results for the Activity rating in the experiment on Rattus norvegicus [6] and in the experiment on Rattus norvegicus [8] were 1 and 0, respectively.
With `Cc1ncc2cc(-c3ccccc3Br)c(N)nc2n1`, the Activity rating turned out to be 0 in the experiment on Rattus norvegicus [11], 0 with Rattus norvegicus [5], 1 in the experiment with Rattus norvegicus [6] and 1 with Rattus norvegicus [8]. The compound also displayed a Decrease with Rattus norvegicus [12] of 19%.
`Cc1ncc2cc(-c3ccccc3C)c(N)nc2n1` showed a Decrease in the experiment with Rattus norvegicus [13] of 22%. Moreover, the Activity rating in the experiment on Rattus norvegicus [5], in the experiment with Rattus norvegicus [6] and with Rattus norvegicus [8] was 1 in each case.
Consider `Nc1nc2ncncc2cc1-c1c(Cl)cccc1Br`, for which the Activity rating in the experiment with Rattus norvegicus [14] is 1; with Rattus norvegicus [15], 1; with Rattus norvegicus [6] it was 1; with Rattus norvegicus [17] it was 1; in the experiment on Rattus norvegicus [8], 2; with Rattus norvegicus [18] it was 1. This compound returned a Decrease with Rattus norvegicus [16] of 28%.
In the case of `Cc1ncc2cc(-c3c(Br)cccc3Br)c(N)nc2n1`, the Activity rating in the experiment with Rattus norvegicus [19] amounted to 1; in the experiment with Rattus norvegicus [14], 2; in the experiment with Rattus norvegicus [5] it was 2; in the experiment with Rattus norvegicus [6], 2; in the experiment with Rattus norvegicus [8], 2; in the experiment with Rattus norvegicus [18] it was 1. Moreover, in the experiment on Rattus norvegicus [20], the Decrease is given as 28%.
Take `Nc1ncc2cc(-c3c(Cl)cccc3Cl)c(N)nc2n1`: the Activity rating in the experiment with Rattus norvegicus [14] amounted to 0; with Rattus norvegicus [5], 2; with Rattus norvegicus [22], 1; with Rattus norvegicus [6], 0; in the experiment with Rattus norvegicus [8], 1; in the experiment with Rattus norvegicus [18], 0. Besides, in the experiment on Rattus norvegicus [21], the Decrease was found to be 18%.
By LD50 is commonly meant the dose expected to kill half of the subjects tested. Read a high LD50 as lower toxicity. Consider `Cc1ncc2cc(-c3c(Cl)cccc3Cl)c(N)nc2n1`, for which the Activity rating in the experiment on Rattus norvegicus [14] was 1; with Rattus norvegicus [15], 1; with Rattus norvegicus [5] it was 3; in the experiment on Rattus norvegicus [23], 1; with Rattus norvegicus [6], 1; in the experiment with Rattus norvegicus [24], 1. Besides, the Activity rating with Rattus norvegicus [25] amounted to 1; in the experiment with Rattus norvegicus [8], 3; with Rattus norvegicus [18], 1. The compound further gave an ED30 in the experiment filed under Rattus norvegicus [26] of 17 mg/kg. Moreover, the median lethal dose (LD50) in the experiment filed under Rattus norvegicus [26] was greater than 7000 mg/kg. This compound also displayed a Decrease in the experiment with Rattus norvegicus [27] of 32%.
`Cc1ncc2cc(-c3c(Cl)cccc3Br)c(N)nc2n1` showed a Decrease in the experiment with Rattus norvegicus [28] of 26%. For the same compound, the Activity rating in the experiment on Rattus norvegicus [5] amounted to 2; in the experiment on Rattus norvegicus [29], 0; in the experiment with Rattus norvegicus [6], 2; with Rattus norvegicus [30] it was 1; with Rattus norvegicus [8], 2.
For the compound `Nc1nc2ncncc2cc1-c1c(Cl)cccc1Cl`, the Activity rating in the experiment on Rattus norvegicus [11] is 0; with Rattus norvegicus [31] it was 0; with Rattus norvegicus [32], 0; in the experiment with Rattus norvegicus [5], 2; in the experiment on Rattus norvegicus [6], 0; in the experiment with Rattus norvegicus [33], 0. For the same compound, the Activity rating with Rattus norvegicus [34] and in the experiment on Rattus norvegicus [8] was 0 each time. In the experiment with Rattus norvegicus [21], this compound displayed a Decrease of 22%.

The values above are taken from ChEMBL document CHEMBL1121810, “Antihypertensive activity of 6-arylpyrido[2,3-d]pyrimidin-7-amine derivatives” (1981).
